This excerpt belongs to a sample that is enriched for hits.
HCT116 bCat-KO – beta-catenin-lacking colon tumor cell growth suppression; viability, % at 10 µM; 1.5% of 140,000 active; HCT116 beta-catenin knockout viability, CellTiter-Glo, 60 h; hits give low values; AID 818;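 active means viability at or under a set limit, the compound median less 4 SD, cut at about 6% in these data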;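 further: 0% = Hyamine 1622 control at 20 µM and 100% = untreated cell control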
HCT116 PTEN-null – PTEN-deleted cell growth suppression; 1.2% of 140,000 active; viability, % at 10 µM; HCT116 PTEN-null viability, CellTiter-Glo, 60 h; hits give low values;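 active means viability at or below a set limit, 4 SD under the median of all tested compounds, cut at about 3.7% in these data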;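 further: PTEN knockout HCT116 line with beta catenin targeted HCT116 as companion control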
HUVEC inhibit – blocks proliferation of human endothelial cells. HUVEC proliferation, CellTiter-Glo luminescence, 72 h; hits give low values. viability, % at 10 µM (by protocol). 1.1% of 86,000 active;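 active means viability at or below 30%; inactive means viability above 30%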;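 further: 100% = median luminescence of DMSO-only cell control wells on each plate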
Lung fibro prol – blocks proliferation of human lung fibroblasts | 1.1% of 85,000 active | viability, % at 10 µM | AID 719 | LL 47 human lung fibroblast viability, ATP luminescence; hits give low values;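 active means viability at or below 50% in the single dose screen; inactive means viability above 50%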;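 further: compound exposure lasted 72 h before the ATP readout; 100% = median luminescence of untreated cell-only wells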
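Benchmarks: Cell-only wells, no compound | Test system: LL 47 human lung fibroblasts, passage 12 or lower | Input: 1,150 cells/well | Measured by: CellTiter-Glo luminescence measuring cellular ATP | Medium: IMEM, 15% FBS supplement | Schedule: Overnight attachment after seeding, then 72 h compound exposure at 37 °C | Doses: Compound addition at 0.1% DMSO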
H69AR inhibit – blocks growth of human H69AR lung tumor cells; H69AR lung tumor viability, ATP luminescence, 72 h; hits give low values; viability, % at 10 µM; 6% of 85,000 active; AID 598;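 active means viability at or below 40%; inactive means viability above 40%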;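 further: multidrug resistant small cell line overexpressing MRP-1 efflux transporter; 100% = mean luminescence of untreated control wells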
Active calls of the source: *; x = not tested or not shown.

SMILES	HCT116 bCat-KO	HCT116 PTEN-null	HUVEC inhibit	Lung fibro prol	H69AR inhibit
O=C(CCN(NC(=O)c1ccccc1)C1=NS(=O)(=O)c2ccccc21)NC1CCCCC1	93	93	x	x	x
Cc1nn(Cc2c(Cl)cccc2Cl)c(C)c1NC(=O)c1cn(-c2ccccc2)nc1-c1ccccc1	0.6*	0.5*	x	x	x
Cc1[nH]n(-c2ccccc2)c(=O)c1C=Nc1cccc2cccnc12	3.0*	5	x	x	x
O=C(O)CCC(=O)Nc1ccccc1C(=O)NCc1ccccc1	99	100	x	x	x
Cc1ccccc1NC(=O)c1c(-c2ccccc2)noc1C	96	103	93	91	88
COc1cc(CNn2cn[nH]c2=S)cc(Cl)c1OCc1ccccc1	101	94	x	x	x
CCN(CC)S(=O)(=O)c1ccc2oc(C(=O)NC(C)C)c(C)c2c1	82	78	97	100	29*
O=C(Cn1c(-c2cncs2)nc2ccccc21)NCCc1ccccc1	100	86	101	99	18*
CCCCCn1c(=O)[nH]c2cc(C(=O)N3CCN(Cc4ccc5c(c4)OCO5)CC3)ccc2c1=O	16	18	45	62	9.3*
Cc1ccc2c(c1)c1c3n2CCCNC3CCC1 (configuration not stated)	74	75	x	x	x
O=C(Nc1ccc(Cl)cc1)Nc1ccc(N2CCCC2)c(S(=O)(=O)Nc2ccccc2Cl)c1	1.9*	1.8*	x	x	x
O=C1CCCC2=C1C(c1ccco1)Nc1ccc(C(=O)c3ccccc3)cc1N2 (configuration not stated)	31	29	68	84	13*
CCc1cc2c(=O)c(-c3nc(C)cs3)coc2cc1OC(C)C(=O)NCCO (configuration not stated)	86	91	x	x	x
COc1ccccc1NS(=O)(=O)c1cc(NC(=O)Nc2cccc(C)c2)ccc1N1CCCCC1	68	57	x	x	x
Cc1cc(C(=O)CSc2nnnn2-c2ccccc2)c(C)n1CCc1ccccc1	77	93	60	84	19*
COc1ccc(N2CCN(C(=O)c3ccc(OCc4c(C)noc4C)c(OC)c3)CC2)cc1	90	93	101	95	92
Cc1cc(C)c(NC(=O)COc2ccccc2C(=O)Nc2ccc3c(c2)oc2ccccc23)c(C)c1	67	48	82	47*	26*
COc1ccc(-c2nnc(SCc3nnc(-c4ccccc4)o3)n2-c2ccccc2)cc1	76	77	42	85	2.6*
Cc1nc(NC(=O)C23CC4CC(CC(C4)C2)C3)sc1Cc1ccc2c(c1)OCO2	63	56	x	x	x
CC(C)CC(=O)NC(NC(=S)Nc1sc2c(c1C#N)CCCC2)C(Cl)(Cl)Cl (configuration not stated)	82	88	x	x	x
O=C(Nc1nnc(CSCc2ccc(F)cc2)s1)c1ccc([N+](=O)[O-])cc1	99	94	x	x	x
COc1cc(/C=C(/C(=O)c2cccs2)c2nc3ccccc3[nH]2)cc(OC)c1O	5.2*	2.5*	102	19*	2.6*
CCOC(=O)c1sc(NC(=O)c2c(C)nn(Cc3ccccc3)c2C)cc1C	19	6	60	94	13*
COC(=O)c1c(C)[nH]c(C(=O)CSc2ncnc3sc(-c4ccccc4)cc23)c1C	14	16	x	x	x
O=C(Nc1ccccc1)N(CCc1ccncc1)C1CCCCC1	x	x	88	99	92
SMILES	HCT116 bCat-KO	HCT116 PTEN-null	HUVEC inhibit	Lung fibro prol	H69AR inhibit
COc1ccc(NC(=O)CN(C)C2CCCCC2)c([N+](=O)[O-])c1	88	85	x	x	x
O=C(CSc1n[nH]c(-c2ccccc2O)n1)N1CCCc2ccccc21	36	39	53	100	25*
CCOC(=O)/C(=N\Nc1ccc(OC)cc1)c1csc(Nc2ccccc2)n1	73	63	84	108	24*
Cc1ccc(-c2cc(-c3ccc(F)cc3)nc(N)c2C#N)o1	49	53	68	93	14*
O=C(Nc1cc2c3c(c1)C1CCCC1CN3CC1CCCC21)c1ccccc1 (configuration not stated)	85	74	x	x	x
COc1cccc(C(=O)Nc2cccc(-c3nnc(-c4ccco4)o3)c2)c1	5.0*	7	45	97	38*
Cc1cccc(-n2ncc3c(NCc4ccccc4)ncnc32)c1	28	27	57	57	25*
COc1cc2c(cc1OC)CN(c1ccc(-c3ccccc3OC)nn1)CC2	2.7*	7	53	56	51
COc1ccc2nc(Nc3nc(C)c(CCC(C)C)c(=O)[nH]3)nc(C)c2c1	58	63	84	108	81
Cc1ccc(C(=O)C(C)OC(=O)c2ccccc2[N+](=O)[O-])cc1 (configuration not stated)	79	93	x	x	x
CCC(=O)Nc1ccc(/C(C)=N/NC(=O)c2c(-c3ccccc3Cl)noc2C)cc1	103	111	x	x	x
Cc1ccc2[nH]c3c(N4CCN(Cc5ccc6c(c5)OCO6)CC4)ncnc3c2c1	11	11	41	93	54
c1nc(N2CCC3(CC2)OCCO3)c2[nH]cnc2n1	93	102	88	95	89
CCc1ccc(C(=O)Nc2cc3c(cc2Cl)OCCCO3)cc1	81	82	x	x	x
CCn1c(NC(=O)c2cccs2)nc2ccccc21	20	21	79	65	33*
COc1ccc(C(C(=O)NC2CCCCC2)N(C(=O)CCl)c2ccc(C)cc2)cc1 (configuration not stated)	5.0*	2.2*	x	x	x
COC(=O)/C(=C\Nc1ccc(Cl)c2ccccc12)c1ncc(C(F)(F)F)cc1Cl	83	82	108	93	33*
CCOC(=O)c1cc2c(n(-c3ccccc3)c1=O)CC(C)(C)CC2=O	105	88	87	89	36*
COc1cc(NCCCCCCCN)c2ncccc2c1	1.7*	2.3*	3.1*	23*	102
O=C(Nc1cccc2ccccc12)c1ccc([N+](=O)[O-])s1	3.9*	3.1*	x	x	x
CCN1CCN(c2nc3ccccc3nc2C(C#N)C(=O)OC2CCCCC2)CC1 (configuration not stated)	80	96	37	81	50
CCc1nc(SCC(=O)Nc2sc(C)c(C)c2C(=O)OC)c2ccccc2n1	88	84	x	x	x
Cc1ccc(CNCCC2=CCCCC2)cc1	83	84	x	x	x
CC(C)CNC(=O)C1CCN(c2ccc(S(=O)(=O)N3CCOCC3)cc2Cl)CC1	92	86	97	95	92
Cc1cc(C)c(NC(=O)COC(=O)CCc2ccc(S(=O)(=O)N3CCCCC3)cc2)c(C)c1	88	91	x	x	x
CC1C/C(=C/c2cccn2C)C(=O)/C(=C/c2cccn2C)C1 (configuration not stated)	3.8*	11	88	91	89
